Experimental data taken from ChEMBL document CHEMBL1122743, “Structure-activity relationship study of the inhibition of adrenal cortical 11 beta-hydroxylase by new metyrapone analogues” (J Med Chem, 1984).

Target: T1, Cytochrome P450 11B1, mitochondrial (Bos taurus, UniProt P15150)
T1 sequence (P15150 whole entry): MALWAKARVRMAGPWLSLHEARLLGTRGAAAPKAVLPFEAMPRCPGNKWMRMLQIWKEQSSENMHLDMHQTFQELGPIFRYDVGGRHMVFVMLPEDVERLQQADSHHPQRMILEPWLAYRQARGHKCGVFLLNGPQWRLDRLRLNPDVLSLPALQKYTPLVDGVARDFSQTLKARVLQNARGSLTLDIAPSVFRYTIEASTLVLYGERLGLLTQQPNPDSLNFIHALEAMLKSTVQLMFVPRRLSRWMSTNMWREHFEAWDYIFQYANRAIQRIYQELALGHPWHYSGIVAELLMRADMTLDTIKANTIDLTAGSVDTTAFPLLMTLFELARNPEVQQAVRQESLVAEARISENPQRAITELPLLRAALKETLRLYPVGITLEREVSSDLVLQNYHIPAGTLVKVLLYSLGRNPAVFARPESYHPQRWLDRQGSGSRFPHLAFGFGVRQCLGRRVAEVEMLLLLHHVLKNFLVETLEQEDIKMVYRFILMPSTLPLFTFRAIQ
Assay: Evaluated for inhibition of bovine adrenal cortical mitochondrial 11 beta-hydroxylase
Assay type: functional
Method in brief: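 Crude lyophilized, defatted adrenal cortical mitochondria (300 µg) plus 15.0 µM purified adrenodoxin, in 0.50 mL of 50 mM potassium phosphate pH 7.40. Additions: 200 µM DOC with [3H]DOC tracer, 16 mM MgCl2, 4.6% propylene glycol, inhibitor (final 1% ethanol). Preincubated 5 min at 37 °C, then started with 1.5 mM NADPH. Products extracted into CH2Cl2, separated by TLC, counted by scintillation. Percent inhibition versus 1% ethanol controls; duplicates.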

Row | SMILES | IC50
1 | CC(C)(C(=O)c1ccccc1)c1cccnc1 | 3.3 µM
2 | CC(C)(C(=NO)c1cccnc1)c1cccnc1 | 4.78 µM
3 | CC(C)(Cc1ccccc1)c1cccnc1 | 0.66 µM
4 | CC(C)(c1cccnc1)C(N)c1cccnc1 (stereo not given) | > 1000 µM
5 | CC(C)(C(=O)c1cccnc1)c1cccnc1 [METYRAPONE] | 7.83 µM
6 | O=C(Cc1cccnc1)c1ccccc1 | 158 µM
7 | CC(C)(c1cccnc1)C(Cl)c1cccnc1 (stereo not given) | 7.25 µM

The remaining lines, values ahead:

Row | IC50 | SMILES
8 | 2.64 µM | CC(C)(Cc1cccnc1)c1cccnc1
9 | 1.53 µM | CC(C)(c1cccnc1)C(O)c1ccccc1 (stereo not given)
10 | 7.3 µM | COC(c1cccnc1)C(C)(C)c1cccnc1 (stereo not given)
11 | 7.72 µM | CC(C(=O)c1ccccc1)c1cccnc1 (stereo not given)
12 | 7.05 µM | CC(C)(c1cccnc1)C(O)c1cccnc1 (stereo not given) [METYRAPOL]
13 | 5.36 µM | CC(C)(c1cccnc1)C(I)c1cccnc1 (stereo not given)
14 | 1.63 µM | CC(C)(c1cccnc1)C(Cl)c1ccccc1 (stereo not given)
15 | 87.5 µM | CC(=O)NC(c1cccnc1)C(C)(C)c1cccnc1 (stereo not given)
